According to ChEMBL document CHEMBL1137941, “Doxorubicin prodrug on the basis of tert-butyl cephalosporanate sulfones” (Bioorg Med Chem Lett, 2004):
Values after ≈ are worked out from the molar mass of the structure shown. Active and inactive are the calls of the source. The rule behind the calls is not given here.

How the values were obtained:
MG-22A [1] = assay: In vitro cytotoxic concentration against mouse hepatoma cell line (MG-22A) using MTT coloration; type: functional, cell-based
N2a [2] = assay: In vitro cytotoxic concentration against mouse neuroblastoma (neuro 2A) using MTT coloration; type: functional, cell-based
B16 [3] = assay: In vitro cytotoxic concentration against mouse melanoma cell line (B16) using MTT coloration; type: functional, cell-based
MG-22A [4] = assay: In vitro inhibitory activity against mouse hepatoma cell line (MG-22A) using CV coloration; type: functional, cell-based
N2a [5] = assay: In vitro inhibitory activity against mouse neuroblastoma (neuro 2A) using CV coloration; type: functional, cell-based
HT-1080 [6] = assay: In vitro inhibitory activity against human fibrosarcoma cell line (HT1080) using CV coloration; type: functional, cell-based
HT-1080 [7] = assay: In vitro cytotoxic concentration against human fibrosarcoma cell line (HT1080) using MTT coloration; type: functional, cell-based
B16 [8] = assay: In vitro inhibitory activity against mouse melanoma cell line (B16) using CV coloration; type: functional, cell-based
CCRF S-180 [9] = assay: Growth inhibitory effect administered at dose of 1.5 mg/kg/day given in the schedule of 1,2,3,4,7 day against Sarcoma S-180 tumor transplanted in male JRC mice at eleventh day was determined; type: functional; conditions: Mus musculus, in the assay text read “seventh day” for “eleventh day”
Outline: (§1)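 Mice given the agent on days 1, 2, 3, 4 and 7. Doxorubicin was given in physiological solution (0.9% NaCl, pH 6.2). Prodrugs were given in the same solution with 2% DMSO and 0.3% agarose. Tumour growth inhibition (%) was read on fixed days against a vehicle-treated control; in the 2.0 mg/kg/day series, controls received physiological solution only. Negative values mean tumour growth was activated.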

Mus musculus [10] = assay: Physiological change in cardiomyocytes after the treatment of male JRC healthy mice by the administration of compound at dose of 1.5 mg/kg/day cells isolated on the 9th day by using MTT assay; type: functional
Outline: (§2)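 Male JRC mice, healthy or bearing Sarcoma S-180, were dosed on days 1, 2, 3, 4 and 7. Cardiomyocytes were isolated on day 9 and resuspended in DMEM with 4% FBS, 2 mM glutamine, 13 mM NaHCO₃, 10 mM HEPES and streptomycin. After 4 h at 37° (95% air/5% CO₂), serum was omitted. Intracellular peptide was read by Coomassie Blue and mitochondrial redox by MTT, against cells from untreated animals.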

Mus musculus [11] = assay: Physiological change in cardiomyocytes after the treatment of male JRC mice with transplanted sarcoma S-180 by the administration of compound at dose of 5.0 mg/kg/day cells isolated on the 9th day by using CB assay; type: functional; outline: as §2
B16 [12] = assay: Growth inhibitory effect when administered at dose of 5.0 mg/kg/day given in the schedule of 1,2,3,4,7 day against (B16) mouse melanoma at eleventh day was determined; type: functional; outline: as §1
Mus musculus [13] = assay: Physiological change in cardiomyocytes after the treatment of male JRC healthy mice by the administration of compound at dose of 5.0 mg/kg/day cells isolated on the 9th day by using CB assay; type: functional; outline: as §2
B16 [14] = assay: Growth inhibitory effect when administered at dose of 1.5 mg/kg/day given in the schedule of 1,2,3,4,7 day against (B16) mouse melanoma at eleventh day was determined; type: functional; conditions: B16, read-out: Inhibition; outline: as §1
CCRF S-180 [15] = assay: Growth inhibitory effect administered at dose of 1.5 mg/kg/day given in the schedule of 1,2,3,4,7 day against Sarcoma S-180 tumor transplanted in male JRC mice at fourteenth day was determined; type: functional; conditions: Mus musculus, in the assay text read “ninth day” for “fourteenth day”; outline: as §1
B16 [16] = assay: Growth inhibitory effect when administered at dose of 2.0 mg/kg/day given in the schedule of 1,2,3,4,7 day against (B16) mouse melanoma at eleventh day was determined; ND= No data; type: functional; outline: as §1
Mus musculus [17] = assay: Physiological change in cardiomyocytes after the treatment of male JRC mice with transplanted sarcoma S-180 by the administration of compound at dose of 1.5 mg/kg/day cells isolated on the 9th day by using MTT assay; type: functional; outline: as §2
Mus musculus [18] = assay: Physiological change in cardiomyocytes after the treatment of male JRC healthy mice by the administration of compound at dose of 5.0 mg/kg/day cells isolated on the 9th day by using MTT assay; type: functional; outline: as §2
CCRF S-180 [19] = assay: Growth inhibitory effect when administered at dose of 2.0 mg/kg/day given in the schedule of 1,2,3,4,7 day against Sarcoma S-180 tumor transplanted in male JRC mice at fourteenth day was determined; type: functional, organism-based; conditions: Mus musculus
CCRF S-180 [20] = assay: Growth inhibitory effect when administered at dose of 5.0 mg/kg/day given in the schedule of 1,2,3,4,7 day against Sarcoma S-180 tumor transplanted in male JRC mice at fourteenth day was determined; type: functional, Mus musculus; outline: as §1
Mus musculus [21] = assay: Physiological change in cardiomyocytes after the treatment of male JRC mice with transplanted sarcoma S-180 by the administration of compound at dose of 1.5 mg/kg/day cells isolated on the 9th day by using CB assay; type: functional; outline: as §2
Mus musculus [22] = assay: Physiological change in cardiomyocytes after the treatment of male JRC mice with transplanted sarcoma S-180 by the administration of compound at dose of 5.0 mg/kg/day cells isolated on the 9th day by using MTT assay; type: functional; outline: as §2
B16 [23] = assay: Growth inhibitory effect when administered at dose of 2.0 mg/kg/day given in the schedule of 1,2,3,4,7 day against (B16) mouse melanoma at fourteenth day was determined; type: functional; outline: as §1
Mus musculus [24] = assay: Physiological change in cardiomyocytes after the treatment of male JRC healthy mice by the administration of compound at dose of 1.5 mg/kg/day cells isolated on the 9th day by using CB assay; type: functional; outline: as §2
B16 [25] = assay: Growth inhibitory effect when administered at dose of 1.5 mg/kg/day given in the schedule of 1,2,3,4,7 day against (B16) mouse melanoma at fourteenth day was determined; type: functional; conditions: B16, read-out: Inhibition; outline: as §1
B16 [26] = assay: Growth inhibitory effect when administered at dose of 5.0 mg/kg/day given in the schedule of 1,2,3,4,7 day against (B16) mouse melanoma at fourteenth day was determined; type: functional; outline: as §1
B16 [27] = assay: Growth inhibitory effect administered at dose of 1.5 mg/kg/day given in the schedule of 1,2,3,4,7 day against (B16) mouse melanoma at fourteenth day was determined; type: functional; outline: as §1
B16 [28] = assay: Growth inhibitory effect administered at dose of 2.0 mg/kg/day given in the schedule of 1,2,3,4,7 day against (B16) mouse melanoma at eleventh day was determined; type: functional; outline: as §1
CCRF S-180 [29] = assay: Growth inhibitory effect administered at dose of 1.5 mg/kg/day given in the schedule of 1,2,3,4,7 day against Sarcoma S-180 tumor transplanted in male JRC mice at fourteenth day was determined; No effect; type: functional, organism-based; conditions: Mus musculus; outline: as §1
CCRF S-180 [30] = assay: Growth inhibitory effect administered at dose of 5.0 mg/kg/day given in the schedule of 1,2,3,4,7 day against Sarcoma S-180 tumor transplanted in male JRC mice at eleventh day was determined; type: functional; conditions: Mus musculus; outline: as §1
CCRF S-180 [31] = assay: Growth inhibitory effect administered at dose of 5.0 mg/kg/day given in the schedule of 1,2,3,4,7 day against Sarcoma S-180 tumor transplanted in male JRC mice at fourteenth day was determined; type: functional; conditions: Mus musculus; outline: as §1
CCRF S-180 [32] = assay: Growth inhibitory effect of compound when administered at dose of 1.5 mg/kg/day given in the schedule of 1,2,3,4,7 day against Sarcoma S-180 tumor transplanted in male JRC mice was determined; No effect; conditions: Mus musculus
B16 [33] = assay: Growth inhibitory effect administered at dose of 1.5 mg/kg/day given in the schedule of 1,2,3,4,7 day against (B16) mouse melanoma at eleventh day was determined; type: functional; outline: as §1
B16 [34] = assay: Growth inhibitory effect administered at dose of 5.0 mg/kg/day given in the schedule of 1,2,3,4,7 day against (B16) mouse melanoma at eleventh day was determined; type: functional; outline: as §1
B16 [35] = assay: Growth inhibitory effect administered at dose of 5.0 mg/kg/day given in the schedule of 1,2,3,4,7 day against (B16) mouse melanoma at fourteenth day was determined; type: functional; outline: as §1

Row | SMILES | IC50 (MG-22A [1]) | IC50 (N2a [2]) | IC50 (B16 [3]) | IC50 (MG-22A [4]) | IC50 (N2a [5]) | IC50 (HT-1080 [6]) | IC50 (HT-1080 [7]) | IC50 (B16 [8]) | Activity (Mus musculus [10]) | Activity (Mus musculus [11]) | Activity (Mus musculus [13]) | Activity (Mus musculus [17]) | Activity (Mus musculus [18]) | Activity (Mus musculus [21]) | Activity (Mus musculus [22]) | Activity (Mus musculus [24]) | inhibition in vivo at 1.5 mg/kg/day (B16 [27]) | inhibition in vivo at 5 mg/kg/day (CCRF S-180 [30]) | inhibition in vivo at 5 mg/kg/day (CCRF S-180 [31]) | inhibition in vivo at 1.5 mg/kg/day (B16 [33]) | other results
1 | CC1=C(C(=O)OC(C)(C)C)N2C(=O)[C@H](Cl)[C@H]2S(=O)(=O)C1 | 2 µg/mL (≈ 6.22 µM) | 2 µg/mL (≈ 6.22 µM) | 2 µg/mL (≈ 6.22 µM) | 6 µg/mL (≈ 18.6 µM) | 2 µg/mL (≈ 6.22 µM) | 6 µg/mL (≈ 18.6 µM) | 6 µg/mL (≈ 18.6 µM) | 3 µg/mL (≈ 9.32 µM) |  |  |  |  |  |  |  |  |  |  |  |  | 
2 | COc1cccc2c1C(=O)c1c(O)c3c(c(O)c1C2=O)C[C@@](O)(C(=O)CO)C[C@@H]3O[C@H]1C[C@H](N)C(O)[C@H](C)O1 (single isomer, unassigned) [DOXORUBICIN] | 0.73 µg/mL (≈ 1.34 µM) | < 0.001 µg/mL | < 0.001 µg/mL | < 0.001 µg/mL | 0.004 µg/mL (≈ 0.00736 µM) | 0.17 µg/mL (≈ 0.313 µM) | 0.31 µg/mL (≈ 0.57 µM) | 0.001 µg/mL (≈ 0.00184 µM) | 40 | 81 | 60 | 114 | 39 | 90 | 130 | 83 |  |  |  |  | inhibition in vivo at 1.5 mg/kg/day (CCRF S-180 [9]): 7%; inhibition in vivo at 5 mg/kg/day (B16 [12]): 65%; inhibition in vivo at 1.5 mg/kg/day (B16 [14]): 70%; inhibition in vivo at 1.5 mg/kg/day (CCRF S-180 [15]): 28%; inhibition in vivo at 2 mg/kg/day (B16 [16]): 25%; inhibition (CCRF S-180 [19]): Not detectable; Inhibition (CCRF S-180 [20]): 37%; inhibition in vivo at 5 mg/kg/day (CCRF S-180 [20]; Mus musculus, CCRF S-180, read-out: Inhibition): 37%; inhibition in vivo at 2 mg/kg/day (B16 [23]): 70%; inhibition in vivo at 1.5 mg/kg/day (B16 [25]): 60%; inhibition in vivo at 5 mg/kg/day (B16 [26]): 75%
3 | COc1cccc2c1C(=O)c1c(O)c3c(c(O)c1C2=O)C[C@@](O)(C(=O)CO)C[C@@H]3O[C@H]1C[C@H](NC(=O)OCC2=C(C(=O)OC(C)(C)C)N3C(=O)[C@@H](Cl)[C@@H]3S(=O)(=O)C2)[C@@H](O)[C@H](C)O1 | 0.04 µg/mL (≈ 0.0441 µM) | 0.008 µg/mL (≈ 0.00882 µM) | 0.04 µg/mL (≈ 0.0441 µM) | 0.03 µg/mL (≈ 0.0331 µM) | 0.001 µg/mL (≈ 0.0011 µM) | 0.02 µg/mL (≈ 0.022 µM) | 0.08 µg/mL (≈ 0.0882 µM) | 0.03 µg/mL (≈ 0.0331 µM) | 85 | 70 | 90 | 225 | 87 | 106 | 230 | 92 | 26% | 72% | 30% | 75% | Inhibition (B16 [28]): 86%; inhibition in vivo at 2 mg/kg/day (B16 [28]; Mus musculus, B16, read-out: Inhibition): 86%; inhibition (CCRF S-180 [29]): inactive; inhibition (CCRF S-180 [32]): inactive
4 | COc1cccc2c1C(=O)c1c(O)c3c(c(O)c1C2=O)C[C@@](O)(C(=O)CO)C[C@@H]3OC1C[C@H](NC(=O)OCC2=C(C(=O)OC(C)(C)C)N3C(=O)/C(=C/C(=O)OC(C)(C)C)[C@@H]3S(=O)(=O)C2)[C@@H](O)[C@H](C)O1 (stereo partly specified) | 0.07 µg/mL (≈ 0.0711 µM) | 0.04 µg/mL (≈ 0.0406 µM) | 0.5 µg/mL (≈ 0.508 µM) | 0.07 µg/mL (≈ 0.0711 µM) | 0.04 µg/mL (≈ 0.0406 µM) | 0.4 µg/mL (≈ 0.406 µM) | 0.5 µg/mL (≈ 0.508 µM) | 0.09 µg/mL (≈ 0.0914 µM) | 54 | 90 | 75 | 270 | 102 | 92 | 360 | 87 | -49% | -10% | 22% | 13% | inhibition in vivo at 5 mg/kg/day (B16 [34]): 11%; inhibition in vivo at 5 mg/kg/day (B16 [35]): 16%
